Measured values: ChEMBL document CHEMBL3351726 (J Med Chem, 2014)
Residues, ends and D or L forms follow the SMILES beside them.

How the values were obtained:
[1] = Retention time of the compound measured over 30 mins at flow rate of 1 mL/min by HPLC; assay type: physicochemical; details: 0.5 h
Method in brief: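 Reversed-phase analytical HPLC or LC−MS on a SymmetryShield RP18 column (5 μm, 4.6 × 150 mm). Gradient 10−60% B over 30 min at 1 mL/min; A = 0.1% TFA in water, B = 0.1% TFA in acetonitrile.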

[2] = system: HEK293; test: Selectivity ratio of IC50 for rat Nav1.2 expressed in HEK-293 cells to IC50 for human Nav1.7 expressed in HEK-293 cells; assay type: cell-based
[3] = Retention time of the compound measured over 15 mins at flow rate of 1 mL/min by HPLC
[4] = molecular target: Sodium channel protein type 9 subunit alpha (Homo sapiens, UniProt Q15858); test: Inhibition of human Nav1.7 expressed in HEK-293 cells at -130 to -110 mV holding potential by whole-cell voltage clamp analysis; assay type: cell-based, HEK293
Sodium channel protein type 9 subunit alpha, sequence (Q15858 whole entry): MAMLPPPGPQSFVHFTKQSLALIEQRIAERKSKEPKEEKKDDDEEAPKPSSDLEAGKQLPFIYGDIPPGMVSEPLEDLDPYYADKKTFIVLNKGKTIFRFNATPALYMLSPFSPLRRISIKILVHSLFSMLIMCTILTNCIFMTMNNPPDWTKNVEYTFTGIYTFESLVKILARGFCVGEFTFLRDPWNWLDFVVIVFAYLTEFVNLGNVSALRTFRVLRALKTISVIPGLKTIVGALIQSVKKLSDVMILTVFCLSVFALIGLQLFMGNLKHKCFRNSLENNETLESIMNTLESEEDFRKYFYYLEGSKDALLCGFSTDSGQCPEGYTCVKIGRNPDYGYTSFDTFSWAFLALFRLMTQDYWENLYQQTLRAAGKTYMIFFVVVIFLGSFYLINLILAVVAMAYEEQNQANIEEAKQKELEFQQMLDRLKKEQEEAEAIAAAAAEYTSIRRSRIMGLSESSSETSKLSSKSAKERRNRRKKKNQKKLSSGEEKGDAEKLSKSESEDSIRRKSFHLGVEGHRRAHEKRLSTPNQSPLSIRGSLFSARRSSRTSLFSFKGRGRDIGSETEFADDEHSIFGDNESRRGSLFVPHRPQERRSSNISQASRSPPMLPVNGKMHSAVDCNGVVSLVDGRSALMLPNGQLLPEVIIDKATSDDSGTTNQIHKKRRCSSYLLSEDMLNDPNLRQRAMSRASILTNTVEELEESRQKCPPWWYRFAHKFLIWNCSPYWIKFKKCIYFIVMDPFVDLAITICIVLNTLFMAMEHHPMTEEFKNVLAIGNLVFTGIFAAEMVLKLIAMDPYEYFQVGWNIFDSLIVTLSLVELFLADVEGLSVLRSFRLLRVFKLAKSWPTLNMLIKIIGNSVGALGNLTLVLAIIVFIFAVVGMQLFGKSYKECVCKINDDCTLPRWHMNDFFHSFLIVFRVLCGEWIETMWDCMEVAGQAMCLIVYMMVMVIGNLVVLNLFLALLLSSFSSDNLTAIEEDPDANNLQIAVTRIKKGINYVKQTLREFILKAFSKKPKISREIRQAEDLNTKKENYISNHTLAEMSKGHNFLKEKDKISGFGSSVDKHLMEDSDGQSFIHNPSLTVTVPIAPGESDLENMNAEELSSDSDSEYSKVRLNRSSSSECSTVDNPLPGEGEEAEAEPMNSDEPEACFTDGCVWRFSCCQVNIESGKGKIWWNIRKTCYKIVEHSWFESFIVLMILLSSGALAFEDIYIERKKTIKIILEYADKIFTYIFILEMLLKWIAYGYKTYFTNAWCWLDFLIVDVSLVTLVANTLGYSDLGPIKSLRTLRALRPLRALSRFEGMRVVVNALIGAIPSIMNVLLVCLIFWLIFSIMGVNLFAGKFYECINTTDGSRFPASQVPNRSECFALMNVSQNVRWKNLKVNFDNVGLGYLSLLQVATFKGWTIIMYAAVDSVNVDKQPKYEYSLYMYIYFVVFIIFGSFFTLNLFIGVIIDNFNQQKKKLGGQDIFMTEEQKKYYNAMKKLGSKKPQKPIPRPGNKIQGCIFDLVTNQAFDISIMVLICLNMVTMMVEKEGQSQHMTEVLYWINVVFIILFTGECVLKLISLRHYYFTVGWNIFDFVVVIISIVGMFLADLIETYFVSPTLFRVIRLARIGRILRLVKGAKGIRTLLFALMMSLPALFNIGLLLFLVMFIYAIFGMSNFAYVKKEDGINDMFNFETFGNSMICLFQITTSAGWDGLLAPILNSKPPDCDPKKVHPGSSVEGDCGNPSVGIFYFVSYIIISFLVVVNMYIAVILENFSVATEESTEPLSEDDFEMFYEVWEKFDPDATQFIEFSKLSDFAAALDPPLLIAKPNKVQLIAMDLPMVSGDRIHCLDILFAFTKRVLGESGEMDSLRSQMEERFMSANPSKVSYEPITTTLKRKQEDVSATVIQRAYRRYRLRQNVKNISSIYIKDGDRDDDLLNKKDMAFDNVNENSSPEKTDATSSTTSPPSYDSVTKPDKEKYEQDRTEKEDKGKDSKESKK

## CC[C@H](C)[C@H](NC(=O)[C@H](CCCCN)NC(=O)[C@H](CCCCN)NC(=O)[C@@H]1CSSC[C@@H]2NC(=O)[C@H](CCCCN)NC(=O)[C@H](CCCNC(=N)N)NC(=O)[C@H](C)NC(=O)[C@H](CO)NC(=O)[C@H](CC(=O)O)NC(=O)[C@@H]3CSSC[C@H](NC(=O)[C@H](C(C)C)NC(=O)[C@H](CC(C)C)NC(=O)CNC(=O)[C@H](CCC(=O)O)NC(=O)[C@H](CSSC[C@H](NC(=O)[C@@H](N)Cc4ccc(O)cc4)C(=O)N[C@@H](CCC(N)=O)C(=O)N[C@@H](CCCCN)C(=O)N[C@@H](Cc4c[nH]c5ccccc45)C(=O)N[C@@H](CCSC)C(=O)N[C@@H](Cc4c[nH]c5ccccc45)C(=O)N[C@@H]([C@@H](C)O)C(=O)N3)NC2=O)C(=O)N[C@@H](CCCNC(=N)N)C(=O)N[C@@H](CC(C)C)C(=O)N[C@@H](Cc2c[nH]c3ccccc23)C(=O)N1)C(=O)N[C@H](C(=O)N[C@@H](Cc1c[nH]c2ccccc12)C(=O)O)[C@@H](C)CC (HELM PEPTIDE1{Y.C.Q.K.W.M.W.T.C.D.S.A.R.K.C.C.E.G.L.V.C.R.L.W.C.K.K.I.I.W}$PEPTIDE1,PEPTIDE1,2:R3-16:R3|PEPTIDE1,PEPTIDE1,9:R3-21:R3|PEPTIDE1,PEPTIDE1,15:R3-25:R3$$$V2.0)
[1]
  Retention_time: 15.83 min
[2]
  Ratio IC50: 9
[3]
  Retention_time: 9.29 min

## CSCC[C@@H]1NC(=O)[C@H](Cc2c[nH]c3ccccc23)NC(=O)[C@H](CCCCN)NC(=O)[C@H](CCC(N)=O)NC(=O)[C@@H](NC(=O)[C@@H](N)Cc2ccc(O)cc2)CSSC[C@@H]2NC(=O)[C@@H]3CSSC[C@@H](C(=O)N[C@@H](CCCCN)C(=O)N[C@@H](CCCCN)C(=O)N[C@@H](CCCCN)C(=O)N[C@@H](CC(C)C)C(=O)N[C@@H](Cc4c[nH]c5ccccc45)C(=O)O)NC(=O)[C@H](Cc4c[nH]c5ccccc45)NC(=O)[C@H](CC(C)C)NC(=O)[C@H](CCC(=O)O)NC(=O)[C@H](CSSC[C@H](NC(=O)[C@H]([C@@H](C)O)NC(=O)[C@H](Cc4c[nH]c5ccccc45)NC1=O)C(=O)N[C@@H](CC(=O)O)C(=O)N[C@@H](CO)C(=O)N[C@@H](CCC(=O)O)C(=O)N[C@@H](CCCNC(=N)N)C(=O)N[C@@H](CCCCN)C(=O)N3)NC(=O)[C@H](C(C)C)NC(=O)[C@H](Cc1ccc(O)cc1)NC(=O)CNC(=O)[C@H](CCC(=O)O)NC2=O
[1]
  Retention_time: 14.36 min
[4]
  IC50: > 3000 nM
[3]
  Retention_time: 9.09 min

## [H][C@]12CSSC[C@@H](C(=O)N[C@@H](CCCCN)C(=O)N[C@@H](CCCCN)C(=O)N[C@H](C(=O)N[C@@H](CC(C)C)C(=O)N[C@@H](Cc3c[nH]c4ccccc34)C(=O)O)[C@@H](C)CC)NC(=O)[C@H](Cc3c[nH]c4ccccc34)NC(=O)[C@H](CC(C)C)NC(=O)[C@H](CCCNC(=N)N)NC(=O)[C@]3([H])CSSC[C@]([H])(NC(=O)[C@]([H])([C@@H](C)O)NC(=O)[C@H](Cc4c[nH]c5ccccc45)NC(=O)[C@H](CCSC)NC(=O)[C@H](Cc4c[nH]c5ccccc45)NC(=O)[C@H](CCCCN)NC(=O)[C@H](CCC(N)=O)NC(=O)[C@@H](NC(=O)[C@@H](N)Cc4ccc(O)cc4)CSSC[C@]([H])(NC1=O)C(=O)N[C@@H](CCC(=O)O)C(=O)NCC(=O)N[C@@H](CC(C)C)C(=O)N[C@@H](C(C)C)C(=O)N3)C(=O)N[C@@H](CC(=O)O)C(=O)N[C@@H](CO)C(=O)N[C@@H](C)C(=O)N[C@@H](CCCNC(=N)N)C(=O)N[C@@H](CCCCN)C(=O)N2 (HELM PEPTIDE1{Y.C.Q.K.W.M.W.T.C.D.S.A.R.K.C.C.E.G.L.V.C.R.L.W.C.K.K.I.L.W}$PEPTIDE1,PEPTIDE1,2:R3-16:R3|PEPTIDE1,PEPTIDE1,9:R3-21:R3|PEPTIDE1,PEPTIDE1,15:R3-25:R3$$$V2.0)
[1]
  Retention_time: 15.95 min
[2]
  Ratio IC50: 20
[3]
  Retention_time: 9.54 min

## [H][C@]12CSSC[C@@H](C(=O)N[C@@H](CCCCN)C(=O)N[C@@H](CCCCN)C(=O)N[C@@H](CCCCN)C(=O)N[C@H](C(=O)N[C@@H](CC(C)C)C(=O)N[C@@H](Cc3c[nH]c4ccccc34)C(=O)O)[C@@H](C)CC)NC(=O)[C@H](Cc3c[nH]c4ccccc34)NC(=O)[C@H](CC(C)C)NC(=O)[C@H](CCCNC(=N)N)NC(=O)[C@]3([H])CSSC[C@]([H])(NC(=O)[C@]([H])([C@@H](C)O)NC(=O)[C@H](Cc4c[nH]c5ccccc45)NC(=O)[C@H](CCSC)NC(=O)[C@H](Cc4c[nH]c5ccccc45)NC(=O)[C@H](CCCCN)NC(=O)[C@H](CCC(N)=O)NC(=O)[C@@H](NC(=O)[C@@H](N)Cc4ccc(O)cc4)CSSC[C@]([H])(NC1=O)C(=O)N[C@@H](CCC(=O)O)C(=O)NCC(=O)N[C@@H](CC(C)C)C(=O)N[C@@H](C(C)C)C(=O)N3)C(=O)N[C@@H](CC(=O)O)C(=O)N[C@@H](CO)C(=O)N[C@@H](C)C(=O)N[C@@H](CCCNC(=N)N)C(=O)N[C@@H](CCCCN)C(=O)N2 (HELM PEPTIDE1{Y.C.Q.K.W.M.W.T.C.D.S.A.R.K.C.C.E.G.L.V.C.R.L.W.C.K.K.K.I.L.W}$PEPTIDE1,PEPTIDE1,2:R3-16:R3|PEPTIDE1,PEPTIDE1,9:R3-21:R3|PEPTIDE1,PEPTIDE1,15:R3-25:R3$$$V2.0)
[1]
  Retention_time: 15.88 min
[2]
  Ratio IC50: 33
[3]
  Retention_time: 9.05 min

## [H][C@]12CSSC[C@@H](C(=O)N[C@@H](CCCCN)C(=O)N[C@@H](CCCCN)C(=O)N[C@@H](CCCCN)C(=O)N[C@@H](CC(C)C)C(=O)N[C@@H](Cc3c[nH]c4ccccc34)C(=O)O)NC(=O)[C@H](Cc3c[nH]c4ccccc34)NC(=O)[C@H](CC(C)C)NC(=O)[C@H](CCCNC(=N)N)NC(=O)[C@]3([H])CSSC[C@]([H])(NC(=O)[C@]([H])([C@@H](C)O)NC(=O)[C@H](Cc4c[nH]c5ccccc45)NC(=O)[C@H](CCSC)NC(=O)[C@H](Cc4c[nH]c5ccccc45)NC(=O)[C@H](CCCCN)NC(=O)[C@H](CCC(N)=O)NC(=O)[C@@H](NC(=O)[C@@H](N)Cc4ccc(O)cc4)CSSC[C@]([H])(NC1=O)C(=O)N[C@@H](CCC(=O)O)C(=O)NCC(=O)N[C@@H](CC(C)C)C(=O)N[C@@H](C(C)C)C(=O)N3)C(=O)N[C@@H](CC(=O)O)C(=O)N[C@@H](CO)C(=O)N[C@@H](C)C(=O)N[C@@H](CCCNC(=N)N)C(=O)N[C@@H](CCCCN)C(=O)N2 (HELM PEPTIDE1{Y.C.Q.K.W.M.W.T.C.D.S.A.R.K.C.C.E.G.L.V.C.R.L.W.C.K.K.K.L.W}$PEPTIDE1,PEPTIDE1,2:R3-16:R3|PEPTIDE1,PEPTIDE1,9:R3-21:R3|PEPTIDE1,PEPTIDE1,15:R3-25:R3$$$V2.0)
[1]
  Retention_time: 16.59 min
[2]
  Ratio IC50: 24
[3]
  Retention_time: 9.86 min

## CSCC[C@@H]1NC(=O)[C@H](Cc2c[nH]c3ccccc23)NC(=O)[C@H](CCCCN)NC(=O)[C@H](CCC(N)=O)NC(=O)[C@@H](NC(=O)[C@@H](N)Cc2ccc(O)cc2)CSSC[C@@H]2NC(=O)[C@@H]3CSSC[C@@H](C(=O)N[C@@H](CCCCN)C(=O)N[C@@H](CCCCN)C(=O)N[C@@H](CCCCN)C(=O)N[C@@H](CC(C)C)C(=O)N[C@@H](Cc4c[nH]c5ccccc45)C(=O)O)NC(=O)[C@H](Cc4c[nH]c5ccccc45)NC(=O)[C@H](CC(C)C)NC(=O)[C@H](CCCNC(=N)N)NC(=O)[C@H](CSSC[C@H](NC(=O)[C@H]([C@@H](C)O)NC(=O)[C@H](Cc4c[nH]c5ccccc45)NC1=O)C(=O)N[C@@H](CC(=O)O)C(=O)N[C@@H](CCC(=O)O)C(=O)N[C@@H](CCC(=O)O)C(=O)N[C@@H](CCCNC(=N)N)C(=O)N[C@@H](CCCCN)C(=O)N3)NC(=O)[C@H](C(C)C)NC(=O)[C@H](CC(C)C)NC(=O)CNC(=O)[C@H](CCC(=O)O)NC2=O (HELM PEPTIDE1{Y.C.Q.K.W.M.W.T.C.D.E.E.R.K.C.C.E.G.L.V.C.R.L.W.C.K.K.K.L.W}$PEPTIDE1,PEPTIDE1,2:R3-16:R3|PEPTIDE1,PEPTIDE1,9:R3-21:R3|PEPTIDE1,PEPTIDE1,15:R3-25:R3$$$V2.0)
[1]
  Retention_time: 14.78 min
[4]
  IC50: 293 nM
[3]
  Retention_time: 8.66 min

## CSCC[C@@H]1NC(=O)[C@H](Cc2c[nH]c3ccccc23)NC(=O)[C@H](CCCCN)NC(=O)[C@H](CCC(N)=O)NC(=O)[C@@H](NC(=O)[C@@H](N)Cc2ccc(O)cc2)CSSC[C@@H]2NC(=O)[C@@H]3CSSC[C@@H](C(=O)N[C@@H](CCCCN)C(=O)N[C@@H](CCCCN)C(=O)N[C@@H](CCCCN)C(=O)N(C)[C@@H](CC(C)C)C(=O)N[C@@H](Cc4c[nH]c5ccccc45)C(=O)O)NC(=O)[C@H](Cc4c[nH]c5ccccc45)NC(=O)[C@H](CC(C)C)NC(=O)[C@H](CCCNC(=N)N)NC(=O)[C@H](CSSC[C@H](NC(=O)[C@H]([C@@H](C)O)NC(=O)[C@H](Cc4c[nH]c5ccccc45)NC1=O)C(=O)N[C@@H](CC(=O)O)C(=O)N[C@@H](CO)C(=O)N[C@@H](C)C(=O)N[C@@H](CCCNC(=N)N)C(=O)N[C@@H](CCCCN)C(=O)N3)NC(=O)[C@H](C(C)C)NC(=O)[C@H](CC(C)C)NC(=O)CNC(=O)[C@H](CCC(=O)O)NC2=O (HELM PEPTIDE1{Y.C.Q.K.W.M.W.T.C.D.S.A.R.K.C.C.E.G.L.V.C.R.L.W.C.K.K.K.[meL].W}$PEPTIDE1,PEPTIDE1,2:R3-16:R3|PEPTIDE1,PEPTIDE1,9:R3-21:R3|PEPTIDE1,PEPTIDE1,15:R3-25:R3$$$V2.0)
[1]
  Retention_time: 15.1 min
[2]
  Ratio IC50: 2.8
[3]
  Retention_time: 9.04 min
